Assay results reported in ChEMBL document CHEMBL3632581, “Dimers of Melampomagnolide B Exhibit Potent Anticancer Activity against Hematological and Solid Tumor Cells” (J Med Chem, 2015).

Tests used:
[1] = tested on: CCRF-CEM; assay: Cytotoxicity against human CCRF-CEM cells after 48 hrs by SRB assay; assay type: functional; details: for CC50: read-out: LC50 (the source's name)
How it was run: (§1)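 NCI-60 five-dose screen at 10−8 to 10−4 M. Cells were plated at 5,000–40,000/well in RPMI 1640 with 5% FBS and 2 mM L-glutamine, then preincubated 24 h, and time-zero plates were TCA-fixed. Compound was added from DMSO stocks and exposed 48 h at 37 °C. Cells were TCA-fixed, SRB-stained, and read at 515 nm. LC50 is the concentration halving the cell population through cell death.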

[2] = tested on: MOLT-4; assay: Cytotoxicity against human MOLT4 cells after 48 hrs by SRB assay; assay type: functional; details: MOLT-4, 48 h; for CC50: read-out: LC50 (the source's name); how it was run: as §1
[3] = tested on: RPMI-8226; assay: Cytotoxicity against human RPMI8226 cells after 48 hrs by SRB assay; assay type: functional; details: RPMI-8226, 48 h; for CC50: read-out: LC50 (the source's name); how it was run: as §1
[4] = tested on: NCI-H226; assay: Cytotoxicity against human NCI-H226 cells after 48 hrs by SRB assay; assay type: functional; details: NCI-H226, 48 h; for CC50: read-out: LC50 (the source's name); how it was run: as §1
[5] = tested on: NCI-H23; assay: Cytotoxicity against human NCI-H23 cells after 48 hrs by SRB assay; assay type: functional; details: NCI-H23, 48 h; for CC50: read-out: LC50 (the source's name); how it was run: as §1
[6] = tested on: HCC 2998; assay: Cytotoxicity against human HCC2998 cells after 48 hrs by SRB assay; assay type: functional; details: HCC 2998, 48 h; for CC50: read-out: LC50 (the source's name); how it was run: as §1
[7] = tested on: HCT-116; assay: Cytotoxicity against human HCT116 cells after 48 hrs by SRB assay; assay type: functional; details: HCT-116, 48 h; for CC50: read-out: LC50 (the source's name); how it was run: as §1
[8] = tested on: HCT-15; assay: Cytotoxicity against human HCT15 cells after 48 hrs by SRB assay; assay type: functional; details: HCT-15, 48 h; for CC50: read-out: LC50 (the source's name); how it was run: as §1
[9] = tested on: HT-29; assay: Cytotoxicity against human HT-29 cells after 48 hrs by SRB assay; assay type: functional; details: HT-29, 48 h; for CC50: read-out: LC50 (the source's name); how it was run: as §1
[10] = tested on: KM12; assay: Cytotoxicity against human KM12 cells after 48 hrs by SRB assay; assay type: functional; details: KM12, 48 h; for CC50: read-out: LC50 (the source's name); how it was run: as §1
[11] = tested on: SF-268; assay: Cytotoxicity against human SF268 cells after 48 hrs by SRB assay; assay type: functional; details: SF-268, 48 h; for CC50: read-out: LC50 (the source's name); how it was run: as §1
[12] = tested on: SF-295; assay: Cytotoxicity against human SF295 cells after 48 hrs by SRB assay; assay type: functional; details: SF-295, 48 h; for CC50: read-out: LC50 (the source's name); how it was run: as §1
[13] = tested on: U-251; assay: Cytotoxicity against human U251 cells after 48 hrs by SRB assay; assay type: functional; details: U-251, 48 h; for CC50: read-out: LC50 (the source's name)
How it was run: (§2)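 NCI-60 screen: cells grown in RPMI 1640 with 5% FBS and 2 mM L-glutamine, plated at 5,000–40,000 cells/well by doubling time, and preincubated 24 h at 37 °C before drug. Drug was diluted from DMSO stock and given at five concentrations, 10−4 to 10−8 M, for 48 h. Cells fixed with cold TCA, SRB stained, OD read at 515 nm against time-zero and vehicle plates. LC50 taken as the concentration that halves cell population through cell death.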

[14] = tested on: LOX IMVI; assay: Cytotoxicity against human LOXIMVI cells after 48 hrs by SRB assay; assay type: functional; details: for CC50: read-out: LC50 (the source's name); how it was run: as §1
[15] = tested on: SK-MEL-2; assay: Cytotoxicity against human SK-MEL-2 cells after 48 hrs by SRB assay; assay type: functional; details: SK-MEL-2, 48 h; for CC50: read-out: LC50 (the source's name); how it was run: as §1
[16] = tested on: UACC-62; assay: Cytotoxicity against human UACC62 cells after 48 hrs by SRB assay; assay type: functional; details: UACC-62, 48 h; for CC50: read-out: LC50 (the source's name); how it was run: as §2
[17] = tested on: OVCAR-3; assay: Cytotoxicity against human OVCAR3 cells after 48 hrs by SRB assay; assay type: functional; details: OVCAR-3, 48 h; for CC50: read-out: LC50 (the source's name); how it was run: as §1
[18] = tested on: OVCAR-5; assay: Cytotoxicity against human OVCAR5 cells after 48 hrs by SRB assay; assay type: functional; details: OVCAR-5, 48 h; for CC50: read-out: LC50 (the source's name); how it was run: as §1
[19] = tested on: OVCAR-8; assay: Cytotoxicity against human OVCAR8 cells after 48 hrs by SRB assay; assay type: functional; details: OVCAR-8, 48 h; for CC50: read-out: LC50 (the source's name); how it was run: as §1
[20] = Cytotoxicity against human NCI-ADR-RES cells after 48 hrs by SRB assay; assay type: functional; details: for CC50: read-out: LC50 (the source's name); how it was run: as §1
[21] = tested on: RXF 393; assay: Cytotoxicity against human RXF393 cells after 48 hrs by SRB assay; assay type: functional; details: RXF 393, 48 h; for CC50: read-out: LC50 (the source's name); how it was run: as §1
[22] = tested on: SN12C; assay: Cytotoxicity against human SN12C cells after 48 hrs by SRB assay; assay type: functional; details: for CC50: read-out: LC50 (the source's name); how it was run: as §1
[23] = tested on: MCF7; assay: Cytotoxicity against human MCF7 cells after 48 hrs by SRB assay; assay type: functional; details: MCF7, 48 h; for CC50: read-out: LC50 (the source's name)
How it was run: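 NCI-60 screen: cells in RPMI 1640 with 5% FBS and 2 mM L-glutamine, preincubated 24 h at 37 °C. Compound was then added for 48 h at five concentrations (10−4 to 10−8 M). Cells were fixed with cold TCA and stained with 0.4% SRB in 1% acetic acid, and OD read at 515 nm. GI50 is the concentration halving net protein increase versus control.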

[24] = tested on: MDA-MB-231; assay: Cytotoxicity against human MDA-MB-231 cells after 48 hrs by SRB assay; assay type: functional; details: MDA-MB-231, 48 h; how it was run: as §1
[25] = tested on: T47D; assay: Cytotoxicity against human T47D cells after 48 hrs by SRB assay; assay type: functional; details: for CC50: read-out: LC50 (the source's name); how it was run: as §2
[26] = tested on: MDA-MB-468; assay: Cytotoxicity against human MDA-MB-468 cells after 48 hrs by SRB assay; assay type: functional; details: MDA-MB-468, 48 h; how it was run: as §1
[27] = Antileukemic activity against human M9-ENL1 cells after 24 hrs by annexin V/7-AAD staining-based flow cytometric analysis; assay type: functional, cell-based
How it was run: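 M9-ENL1 cells in alpha-MEM with 5% human plasma, 20% FBS, SCF, IL-3, IL-7 and FLT3. Drug came from a DMSO stock diluted in PBS (≤0.5% DMSO final), for 24 h over 0.5-10 μM. Cells negative for both annexin V and 7-AAD were taken as non-apoptotic and normalized to vehicle. EC50 read from dose-response curves, triplicate.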

[28] = Antileukemic activity against human AML05 cells after 24 hrs by annexin V/7-AAD staining-based flow cytometric analysis; assay type: functional, cell-based
How it was run: (§3)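 Primary AML specimens from consenting donors, isolated by Ficoll-Paque gradient and sometimes cryopreserved. Cells were held 1 h in serum-free IMDM with 20% BIT 9500, LDL and β-mercaptoethanol before drug (DMSO stock diluted in PBS, ≤0.5% DMSO final). Exposure was 24 h over 0.5-10 μM. Annexin V/7-AAD double-negative cells, normalized to vehicle, gave the EC50. Run in triplicate.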

[29] = tested on: HOP-62; assay: Cytotoxicity against human HOP62 cells after 48 hrs by SRB assay; assay type: functional; details: HOP-62, 48 h; how it was run: as §1
[30] = Antileukemic activity against human AML03 cells after 24 hrs by annexin V/7-AAD staining-based flow cytometric analysis; assay type: functional, cell-based; how it was run: as §3

## C=C1C(=O)O[C@H]2[C@H]1CC/C(COC(=O)NCCCCCNC(=O)OC/C1=C/CC[C@@]3(C)O[C@H]3[C@H]3OC(=O)C(=C)[C@@H]3CC1)=C\CC[C@@]1(C)O[C@@H]21
[1]
  GI50: 280 nM
  CC50: > 100000 nM
[2]
  GI50: 1480 nM
  CC50: > 100000 nM
[3]
  GI50: 780 nM
  CC50: > 100000 nM
[4]
  GI50: 2560 nM
  CC50: 30900 nM
[5]
  GI50: 2660 nM
  CC50: 45500 nM
[6]
  GI50: 6710 nM
  CC50: 53900 nM
[7]
  GI50: 540 nM
  CC50: 4560 nM
[8]
  GI50: 6180 nM
  CC50: 49800 nM
[9]
  GI50: 510 nM
  CC50: 4850 nM
[10]
  GI50: 6530 nM
  CC50: 54200 nM
[11]
  GI50: 3080 nM
  CC50: 42300 nM
[12]
  GI50: 11100 nM
  CC50: 65200 nM
[13]
  GI50: 3510 nM
  CC50: 51500 nM
[14]
  GI50: 460 nM
  CC50: 5820 nM
[15]
  GI50: 2010 nM
  CC50: 7810 nM
[16]
  GI50: 1410 nM
  CC50: 7040 nM
[17]
  GI50: 760 nM
  CC50: 5070 nM
[18]
  GI50: 1670 nM
  CC50: 7470 nM
[19]
  GI50: 3270 nM
  CC50: 61000 nM
[20]
  GI50: 70000 nM
  CC50: > 100000 nM
[21]
  GI50: 850 nM
  CC50: 6350 nM
[22]
  GI50: 2490 nM
  CC50: 45500 nM
[23]
  GI50: 390 nM
  CC50: 6200 nM
[24]
  GI50: 1470 nM
  LC50: 6400 nM
[25]
  GI50: 1600 nM
  CC50: > 100000 nM
[26]
  GI50: 1060 nM
  LC50: 24700 nM
[27]
  EC50: 570 nM
[28]
  EC50: 1600 nM

## C=C1C(=O)O[C@H]2[C@H]1CC/C(COC(=O)NCCCCCCCCNC(=O)OC/C1=C/CC[C@@]3(C)O[C@H]3[C@H]3OC(=O)C(=C)[C@@H]3CC1)=C\CC[C@@]1(C)O[C@@H]21
[1]
  GI50: 250 nM
  CC50: > 100000 nM
[2]
  GI50: 330 nM
  CC50: > 100000 nM
[3]
  GI50: 250 nM
  CC50: > 100000 nM
[29]
  GI50: 1530 nM
[29]; read-out: LC50 (the source's name)
  CC50: 7950 nM
[4]
  GI50: 1810 nM
  CC50: 21100 nM
[5]
  GI50: 480 nM
  CC50: 4860 nM
[6]
  GI50: 1200 nM
  CC50: 5280 nM
[7]
  GI50: 190 nM
  CC50: 830 nM
[8]
  GI50: 340 nM
  CC50: 4180 nM
[9]
  GI50: 220 nM
  CC50: 2270 nM
[10]
  GI50: 1290 nM
  CC50: 7490 nM
[11]
  GI50: 990 nM
  CC50: 7240 nM
[12]
  GI50: 1950 nM
  CC50: 16200 nM
[13]
  GI50: 570 nM
  CC50: 5130 nM
[14]
  GI50: 170 nM
  CC50: 760 nM
[15]
  GI50: 600 nM
  CC50: 17000 nM
[16]
  GI50: 190 nM
  CC50: 1720 nM
[17]
  GI50: 330 nM
  CC50: 3320 nM
[18]
  GI50: 260 nM
  CC50: 4040 nM
[19]
  GI50: 320 nM
  CC50: 6770 nM
[20]
  GI50: 3910 nM
  CC50: 82000 nM
[21]
  GI50: 160 nM
  CC50: 640 nM
[22]
  GI50: 260 nM
  CC50: 5490 nM
[23]
  GI50: 220 nM
  CC50: 4300 nM
[24]
  GI50: 200 nM
  LC50: 1240 nM
[25]
  GI50: 320 nM
  CC50: > 100000 nM
[26]
  GI50: 190 nM
  LC50: 1500 nM
[27]
  EC50: 2000 nM
[30]
  EC50: 2900 nM
[28]
  EC50: 2300 nM
